Screening results as filed in PubChem.
CCR6 antagonist: CCR6 (human) receptor antagonism. P51684. CHO-K1 CCR6 PathHunter beta-arrestin, luminescence, CCL20-stimulated. inhibition, % at 20 µM. 340,000 compounds, 0.49% hits. AID 493098;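 active means compounds whose inhibition of the agonist-driven luminescence signal at 20 µM reaches about 50%, limit read from the data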;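 further: cells stimulated with CCL20 at 14 nM final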
EBI2 antag: blocks human EBI2 receptor beta-arrestin signaling. inhibition, % at 5 µM. EBI2 beta-arrestin recruitment, luminescence, 7a,25-OHC stimulated. P32249. 360,000 compounds, 0.81% hits; in the data active means inhibition above about 38%;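 further: enzyme fragment complementation signal reports receptor beta-arrestin coupling in cells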
APJ ag: agonists of human APJ apelin receptor; activation, % at 20 µM; CHO-K1 APJ PathHunter beta-arrestin, luminescence; 0% DMSO wells, 100% apelin; 330,000 compounds, 0.11% hits; AID 2520;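 active means activation more than six SD over the plate average, tested at 20 µM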
Target sequence (P35414 whole entry, looked up): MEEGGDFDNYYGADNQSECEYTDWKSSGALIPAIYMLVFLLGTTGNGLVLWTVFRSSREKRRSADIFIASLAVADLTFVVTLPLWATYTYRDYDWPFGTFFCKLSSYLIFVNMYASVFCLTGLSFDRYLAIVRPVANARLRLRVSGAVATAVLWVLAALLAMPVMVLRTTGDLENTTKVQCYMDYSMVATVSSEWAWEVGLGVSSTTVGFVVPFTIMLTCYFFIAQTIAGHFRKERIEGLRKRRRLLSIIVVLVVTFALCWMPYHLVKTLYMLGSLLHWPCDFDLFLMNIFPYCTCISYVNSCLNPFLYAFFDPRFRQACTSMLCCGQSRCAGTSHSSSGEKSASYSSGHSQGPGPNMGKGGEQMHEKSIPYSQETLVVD
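Assay system – PathHunter CHO-K1 APJ (AGTRL-1) beta-arrestin reporter cells · Compound – one dose, 20 µM compound, 1% DMSO · Timing – compound 90 min 25 °C, reagent 1 h · Measured by – luminescence from split beta-galactosidase complementation, Galacton Star/Emerald II substrate · Measure – beta-arrestin recruitment to APJ as agonist activity, luminescent signal · Benchmarks – DMSO vs Apelin-13 10 nM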
HTR2A ag: mouse HTR2A agonism via beta-arrestin recruitment; CHO-K1 mHTR2A beta-arrestin complementation, luminescence; percent of 30 µM serotonin response; activation, % at 7.6 µM; 360,000 compounds, 0.66% hits; AID 624169;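 active means activation above a run cutoff, the mean activation of all tested compounds plus 3 SD, cut at about 14% in these data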
CXCR6 block: CXCR6 (human) receptor inhibition. CHO-K1 PathHunter CXCR6 beta-arrestin, luminescence. 360,000 compounds, 0.36% hits. O00574. inhibition, % at 20 µM; in the data active means inhibition above about 34%, passing the limit was not always enough;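 further: antagonist mode with CXCL16 agonist at 10 nM final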
APJ antag: antagonists of human APJ apelin receptor | P35414 | 330,000 compounds, 0.32% hits | inhibition, % at 20 µM | AID 2521 | CHO-K1 APJ beta-arrestin complementation, luminescence;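 active means inhibition above about 40% at 20 µM, limit read from the data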;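 further: cells challenged with 10 nM apelin-13 agonist together with compound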
EBI2 antag conf: confirmation of human EBI2 receptor antagonists. inhibition, % at 5 µM. AID 651997. 2,400 compounds, 29% hits. shares compounds with EBI2 antag. EBI2 beta-arrestin luminescence, 7a,25-OHC antagonism;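 active means inhibition of at least 50%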
EBI2 agonist: EBI2 agonism counter-screen. EBI2-expressing cells, agonist mode, luminescence, 60 min; 0% vehicle, 100% 7α,25-dihydroxycholesterol control. shares compounds with EBI2 antag. activation, % at 5 µM. 2,400 tested, under 10 active;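 active means activation of at least 50%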
bGal counter: beta-galactosidase inhibition counter-screen. shares compounds with EBI2 antag. purified beta-galactosidase, luminescent Galacton Star, 15 min. inhibition, % at 5 µM. 2,400 compounds, 1% hits. AID 652176;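 active means replicate-average signal at least 3 plate SD below neutral wells, shown as high inhibition, flagging enzyme-inhibiting false positives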;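 further: higher means stronger loss of beta-gal luminescence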
Numbers stand for hits; - = inactive; . = no result given. Only some compounds are listed: those with a hit (about 2.1% of all), similar ones and a draw of the others.

SMILES | CCR6 antagonist | EBI2 antag | APJ ag | HTR2A ag | CXCR6 block | APJ antag | EBI2 antag conf | EBI2 agonist | bGal counter
N#Cc1cc(-c2ccccc2)nc(NN)n1 | - | - | - | - | - | - | . | . | .
COc1ccc(N2C(=O)CC(Cc3ccccc3)C2=O)cc1 (centres undefined) | - | - | - | - | - | - | . | . | .
CCOC(=O)c1sc2nc(C)nc(NCc3ccc(F)cc3)c2c1C | - | 45.0 | - | - | - | - | - | - | -
Cc1ccc(Nc2nnc(SC(C)C(=O)NCC3CCCO3)s2)cc1C (centres undefined) | - | 46 | - | - | - | - | - | - | -
CN(C(=S)Nc1cccnc1)c1ccc(O)cc1 | - | - | . | - | - | . | . | . | .
Cc1ccc(S(=O)(=O)[N-]c2nc3ccccc3nc2-n2cc[n+](CCC(C)C)c2)cc1 | - | - | - | - | - | - | . | . | .
CC1(C)C2CCC1(C)C(Nc1ccccc1)C2 (centres undefined) | - | - | - | - | - | - | . | . | .
Cc1ccc(-n2c(Cc3cccn3C)nnc2SCC(=O)NCc2ccc3c(c2)OCO3)cc1 | - | 45.2 | - | - | - | - | - | - | -
COc1ccc(OC)c(S(=O)(=O)N2CCN(CC(O)COc3ccc(C#N)cc3)CC2)c1 (centres undefined) | - | 45.2 | - | - | - | - | - | - | -
CC(C)c1ccc2oc(-c3ccc(N)cc3)nc2c1 | - | 52 | - | - | - | - | 57 | - | -
O=C(NN=Cc1c[nH]c2ccccc12)NN=Cc1c[nH]c2ccccc12 | . | 74.2 | . | - | - | . | 62.0 | - | -
COc1ccc(C(=O)NCC(=O)N/N=C(\C)c2ccco2)cc1OC | - | - | - | - | - | - | . | . | .
CC(C)N1C(=O)CC(Nc2ccc(N3CCOCC3)cc2)C1=O (centres undefined) | - | - | - | - | - | - | . | . | .
Oc1c(Cl)cc(Cl)cc1CNc1ccc(Br)cn1 | - | - | - | - | - | - | . | . | .
COc1cccc(OCC(O)CN2CCN(C(c3ccccc3)c3ccccc3)CC2)c1 (centres undefined) | - | 37.9 | - | - | - | - | - | - | -
O=C(c1cccs1)N1CCN(Cc2ccncc2)CC1 | - | - | - | - | - | - | . | . | .
CCCCCCC(=O)N1CCCC(c2nc(-c3cccc(OC)c3)no2)C1 (centres undefined) | - | - | - | - | - | - | . | . | .
COc1cccc(NC(=O)c2ccc3c(c2)C(=O)N(CC2CCCO2)C3=O)c1 (centres undefined) | - | 60 | - | - | - | - | - | - | -
O=C(CN1CCN(C(=O)c2cncn2-c2ccc(F)cc2)CC1)Nc1ccccc1C(F)(F)F | - | - | - | - | - | - | . | . | .
COc1cccc(-c2cc(C(=O)N3CCN(S(=O)(=O)c4ccc(Br)cc4)CC3)[nH]n2)c1 | - | 57.0 | - | - | - | - | - | - | -
Cc1ccc(NC(=O)COC(=O)Cn2cnc3c2c(=O)n(C)c(=O)n3C)cc1Cl | - | - | - | - | - | - | . | . | .
COc1ccc(-n2c(Cc3cccn3C)nnc2SCC(=O)Nc2cc(Cl)ccc2OC)cc1 | - | 57.5 | - | - | - | - | - | - | -
COc1ccc(N2CCN(C(=O)NC3CC(=O)N(c4ccc(OC)cc4)C3)CC2)cc1 (centres undefined) | - | 46 | - | - | - | - | - | - | -
O=C(COC(=O)Cc1ccc(F)cc1)NC(=O)NC1CCCC1 | - | - | - | - | - | - | . | . | .
Cc1nc(N/N=C/c2ccc(O)cc2)c2cnn(-c3ccccc3)c2n1 | - | 53 | - | - | - | - | - | - | -
SMILES | CCR6 antagonist | EBI2 antag | APJ ag | HTR2A ag | CXCR6 block | APJ antag | EBI2 antag conf | EBI2 agonist | bGal counter
O=C(NCC1CCCCC1)C12CN(Cc3ccccc3)CC1C(c1cccc([N+](=O)[O-])c1)=NO2 (centres undefined) | - | - | - | - | - | - | . | . | .
O=C(/C=C/c1ccccc1)N1CCN(c2ccc([N+](=O)[O-])c(N3CCOCC3)c2)CC1 | - | 77.7 | - | - | - | - | 57.8 | - | -
Cc1ccccc1Nc1c([N+](=O)[O-])ccc2c1=NC1(CCCCC1)N=2 | - | 56 | - | - | - | - | - | - | -
COc1ccc(NCCNc2ccc(OC)cc2)cc1 | - | 39.9 | - | - | - | - | - | - | -
Cc1ccc(NC(=O)N2CCC(O)(c3ccc(Cl)cc3)CC2)cc1 | - | 78 | - | - | - | - | 75 | - | -
O=C(Nc1ccccc1)N1CCc2ccccc21 | - | - | - | - | - | - | . | . | .
CCOC(=O)C1CCCN(C2=NC(=O)/C(=C/c3ccc(OC)cc3)S2)C1 (centres undefined) | - | 61.1 | - | - | - | - | - | - | -
COc1ccc(NCC(O)COc2ccc(C(C)(C)C)cc2)cc1 (centres undefined) | - | 70.0 | - | - | - | - | 51.6 | - | -
CCOC(=O)C1=C(c2ccccc2)NC(=O)NC1c1ccc(O)c(OCC)c1 (centres undefined) | - | - | - | - | - | - | . | . | .
CCN(CC)S(=O)(=O)c1ccc(N2CCCCC2)c(NC(=O)/C(C#N)=C/c2ccc(OC)cc2)c1 | - | 42.1 | - | - | - | - | - | - | -
C=CCn1c(O)c(C2=c3ccccc3=NC2=O)s/c1=N/c1nccs1 | - | - | - | - | - | - | . | . | .
Cc1cc(C)c2cc(N)c(Cl)nc2n1 | . | - | . | - | - | . | . | . | .
O=C(Nc1cccc(F)c1)C1CCN(C(=O)c2ccc(Br)cc2)CC1 | - | 45 | - | - | - | - | - | - | -
O=C(CSc1ccc(Cl)cc1)Nc1ccccc1Oc1ccccc1 | - | 55.2 | - | - | - | - | - | - | -
COc1ccc(C(C#N)=C2C=C(Cl)C(=NO)C=C2Cl)cc1 | . | - | . | - | - | . | . | . | .
O=C(NCc1ccc(Cl)cc1)c1ccc(N2CCCC2=O)cc1 | - | 54.9 | - | - | - | - | - | - | -
Cn1cccc1Cc1nnc(SCC(=O)Nc2cccc(F)c2)n1CCc1ccccc1 | - | 44.8 | - | - | - | - | - | - | -
O=C(CSc1cccc[n+]1[O-])Nc1ccccc1Oc1ccccc1 | - | - | - | - | - | - | . | . | .
CC1=C(C(N)=O)C(c2ccc(Cl)cc2)NC(=O)N1 (centres undefined) | - | - | - | - | - | - | . | . | .
